Laboratory results taken from ChEMBL document CHEMBL1165965, “Synthesis and structure-activity relationships of 1,2,3,4-tetrahydropyrido[2,3-b]pyrazines as potent and selective inhibitors of the anaplastic lymphoma kinase” (Bioorg Med Chem, 2010).

Tests used:
[1] = test system: Mast/stem cell growth factor receptor Kit (Homo sapiens), P10721 [V559D]; experiment: Inhibition of KIT V559D mutant at 1 uM
Summary of the method: (§1)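 Single-concentration screen on the Ambit KINOMEscan platform, run against a panel of 250–400 kinases. Per-kinase inhibition was also summarized as S(90), the fraction of kinases inhibited by more than 90%.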

[2] = target: MAP kinase-activated protein kinase 2 (Homo sapiens) (UniProt P49137); experiment: Inhibition of MAPKAPK2 at 1 uM
[3] = target: MAP kinase-interacting serine/threonine-protein kinase 2 (Homo sapiens) (UniProt Q9HBH9); experiment: Inhibition of MKNK2 at 1 uM
Summary of the method: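 Kinase-panel screen using KINOMEscan technology, with 250–400 kinases per panel. Each compound was tested at a single concentration, and inhibition of each kinase was recorded. Selectivity was summarised as S(90), the fraction of kinases inhibited by more than 90%.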

[4] = target: Myosin light chain kinase, smooth muscle (Homo sapiens) (UniProt Q15746); experiment: Inhibition of MLCK at 1 uM
[5] = target: Platelet-derived growth factor receptor beta (Homo sapiens) (UniProt P09619); experiment: Inhibition of PDGFRB at 1 uM
[6] = test system: Phosphatidylinositol 4,5-bisphosphate 3-kinase catalytic subunit alpha isoform (Homo sapiens), P42336 [H1047L]; experiment: Inhibition of PIK3CA H1047L mutant at 1 uM
[7] = target: Serine/threonine-protein kinase PLK2 (Homo sapiens) (UniProt Q9NYY3); experiment: Inhibition of PLK2 at 1 uM
[8] = target: Ribosomal protein S6 kinase alpha-5 (Homo sapiens) (UniProt O75582); experiment: Inhibition of RPS6KA5 N-terminal domain1 at 1 uM
[9] = target: Serine/threonine-protein kinase 32B (Homo sapiens) (UniProt Q9NY57); experiment: Inhibition of YANK2 at 1 uM
[10] = target: Atypical kinase COQ8A, mitochondrial (Homo sapiens) (UniProt Q8NI60); experiment: Inhibition of ADCK3 at 1 uM
Summary of the method: (§2)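 Ambit KINOMEscan screen at a single concentration across a 250–400 kinase panel, recorded as percent inhibition. Selectivity was expressed as S(90), the fraction of kinases inhibited >90%.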

[11] = target: RAC-gamma serine/threonine-protein kinase (Homo sapiens) (UniProt Q9Y243); experiment: Inhibition of AKT3 at 1 uM; summary of the method: as §2
[12] = target: Tyrosine-protein kinase Blk (Homo sapiens) (UniProt P51451); experiment: Inhibition of BLK at 1 uM; summary of the method: as §2
[13] = target: Bone morphogenetic protein receptor type-1A (Homo sapiens) (UniProt P36894); experiment: Inhibition of BMPR1A at 1 uM; summary of the method: as §2
[14] = target: Death-associated protein kinase 1 (Homo sapiens) (UniProt P53355); experiment: Inhibition of DAPK1 at 1 uM
Summary of the method: (§3)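 Single-concentration screen using Ambit Bioscience KINOMEscan technology across a panel of 250–400 kinases. Per-kinase inhibition from this screen was summarized as S(90), the fraction of kinases inhibited by more than 90%.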

[15] = target: T1, Ephrin type-A receptor 1 (Homo sapiens) (UniProt P21709); experiment: Inhibition of EPHA1 at 1 uM; summary of the method: as §3
T1 sequence (whole entry): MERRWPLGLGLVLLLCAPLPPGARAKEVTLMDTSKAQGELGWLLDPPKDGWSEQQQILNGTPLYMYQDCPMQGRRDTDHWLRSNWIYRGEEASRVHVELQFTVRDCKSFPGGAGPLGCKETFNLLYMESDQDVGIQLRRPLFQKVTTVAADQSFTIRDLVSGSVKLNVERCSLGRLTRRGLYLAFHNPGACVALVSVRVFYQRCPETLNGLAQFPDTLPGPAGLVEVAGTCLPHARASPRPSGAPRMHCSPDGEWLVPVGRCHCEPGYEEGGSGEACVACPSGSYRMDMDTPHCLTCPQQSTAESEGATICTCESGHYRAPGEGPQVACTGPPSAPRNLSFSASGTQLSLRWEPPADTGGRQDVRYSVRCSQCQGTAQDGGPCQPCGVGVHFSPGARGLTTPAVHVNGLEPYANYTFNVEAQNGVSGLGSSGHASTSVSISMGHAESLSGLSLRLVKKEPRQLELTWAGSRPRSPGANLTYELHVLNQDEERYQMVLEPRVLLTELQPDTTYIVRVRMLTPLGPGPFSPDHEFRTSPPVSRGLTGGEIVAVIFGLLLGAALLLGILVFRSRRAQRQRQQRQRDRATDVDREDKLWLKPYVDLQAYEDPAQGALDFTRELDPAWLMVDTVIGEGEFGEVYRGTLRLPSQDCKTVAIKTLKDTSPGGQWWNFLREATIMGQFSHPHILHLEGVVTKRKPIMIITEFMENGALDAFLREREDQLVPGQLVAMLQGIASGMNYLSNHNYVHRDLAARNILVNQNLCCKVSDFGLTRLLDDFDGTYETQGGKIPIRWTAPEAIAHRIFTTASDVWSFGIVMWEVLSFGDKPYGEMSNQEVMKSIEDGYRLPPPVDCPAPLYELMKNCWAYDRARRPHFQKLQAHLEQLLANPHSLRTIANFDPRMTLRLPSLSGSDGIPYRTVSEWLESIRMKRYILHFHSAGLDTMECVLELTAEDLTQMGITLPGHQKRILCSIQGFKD

[16] = target: Glycogen synthase kinase-3 alpha (Homo sapiens) (UniProt P49840); experiment: Inhibition of GSK3A at 1 uM; summary of the method: as §1
Chain of Glycogen synthase kinase-3 alpha (Homo sapiens) (P49840 2-483 limits assumed): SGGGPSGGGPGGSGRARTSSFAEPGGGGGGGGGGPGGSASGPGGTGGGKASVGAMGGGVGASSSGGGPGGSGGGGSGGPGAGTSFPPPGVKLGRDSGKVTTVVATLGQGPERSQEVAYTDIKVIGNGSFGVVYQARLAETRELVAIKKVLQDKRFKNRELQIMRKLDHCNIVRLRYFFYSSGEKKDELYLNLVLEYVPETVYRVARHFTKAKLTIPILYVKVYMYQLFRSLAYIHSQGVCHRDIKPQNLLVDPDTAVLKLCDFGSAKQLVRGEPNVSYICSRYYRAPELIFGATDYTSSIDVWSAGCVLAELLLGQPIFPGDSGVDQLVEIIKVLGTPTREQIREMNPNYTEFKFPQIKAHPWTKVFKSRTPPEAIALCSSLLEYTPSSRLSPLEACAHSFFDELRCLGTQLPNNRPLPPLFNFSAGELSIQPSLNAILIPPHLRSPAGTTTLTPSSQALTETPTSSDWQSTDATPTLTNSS

Chain of Ribosomal protein S6 kinase alpha-5 (Homo sapiens) (O75582 whole entry, looked up, the tested form may be a part): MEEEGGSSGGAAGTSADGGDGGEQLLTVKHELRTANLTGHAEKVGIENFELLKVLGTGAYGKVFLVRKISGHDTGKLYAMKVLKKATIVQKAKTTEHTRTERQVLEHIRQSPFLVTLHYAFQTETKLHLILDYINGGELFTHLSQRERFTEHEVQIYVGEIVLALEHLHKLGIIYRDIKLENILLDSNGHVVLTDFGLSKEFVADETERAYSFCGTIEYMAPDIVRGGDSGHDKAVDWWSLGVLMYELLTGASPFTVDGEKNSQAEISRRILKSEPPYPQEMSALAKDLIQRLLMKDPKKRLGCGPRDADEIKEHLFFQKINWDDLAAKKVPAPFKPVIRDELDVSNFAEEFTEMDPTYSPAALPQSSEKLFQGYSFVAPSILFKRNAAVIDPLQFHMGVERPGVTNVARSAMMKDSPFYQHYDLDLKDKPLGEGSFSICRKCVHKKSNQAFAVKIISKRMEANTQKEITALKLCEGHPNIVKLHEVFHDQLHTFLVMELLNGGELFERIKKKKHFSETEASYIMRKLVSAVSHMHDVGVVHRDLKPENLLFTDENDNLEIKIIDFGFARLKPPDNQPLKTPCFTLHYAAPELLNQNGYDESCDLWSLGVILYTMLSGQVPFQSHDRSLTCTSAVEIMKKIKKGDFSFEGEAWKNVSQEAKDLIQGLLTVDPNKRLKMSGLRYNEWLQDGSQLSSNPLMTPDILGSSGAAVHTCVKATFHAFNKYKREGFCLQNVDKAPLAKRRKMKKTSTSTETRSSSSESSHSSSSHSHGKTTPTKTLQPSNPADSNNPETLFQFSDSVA
Chain of RAC-gamma serine/threonine-protein kinase (Homo sapiens) (Q9Y243 whole entry): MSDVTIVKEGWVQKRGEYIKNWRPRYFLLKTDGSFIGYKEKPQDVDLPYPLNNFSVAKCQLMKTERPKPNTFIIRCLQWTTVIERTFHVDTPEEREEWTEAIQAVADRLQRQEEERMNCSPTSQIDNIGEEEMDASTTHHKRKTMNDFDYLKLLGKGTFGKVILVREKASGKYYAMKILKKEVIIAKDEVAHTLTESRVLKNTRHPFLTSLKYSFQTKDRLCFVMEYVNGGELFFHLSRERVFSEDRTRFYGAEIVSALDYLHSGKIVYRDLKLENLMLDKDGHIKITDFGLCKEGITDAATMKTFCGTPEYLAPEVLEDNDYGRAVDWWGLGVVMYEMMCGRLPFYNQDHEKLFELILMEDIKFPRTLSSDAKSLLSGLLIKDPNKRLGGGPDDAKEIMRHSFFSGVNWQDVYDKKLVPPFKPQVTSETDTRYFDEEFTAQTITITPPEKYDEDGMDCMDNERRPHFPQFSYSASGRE
Chain of Atypical kinase COQ8A, mitochondrial (Homo sapiens) (Q8NI60 163-647 limits assumed): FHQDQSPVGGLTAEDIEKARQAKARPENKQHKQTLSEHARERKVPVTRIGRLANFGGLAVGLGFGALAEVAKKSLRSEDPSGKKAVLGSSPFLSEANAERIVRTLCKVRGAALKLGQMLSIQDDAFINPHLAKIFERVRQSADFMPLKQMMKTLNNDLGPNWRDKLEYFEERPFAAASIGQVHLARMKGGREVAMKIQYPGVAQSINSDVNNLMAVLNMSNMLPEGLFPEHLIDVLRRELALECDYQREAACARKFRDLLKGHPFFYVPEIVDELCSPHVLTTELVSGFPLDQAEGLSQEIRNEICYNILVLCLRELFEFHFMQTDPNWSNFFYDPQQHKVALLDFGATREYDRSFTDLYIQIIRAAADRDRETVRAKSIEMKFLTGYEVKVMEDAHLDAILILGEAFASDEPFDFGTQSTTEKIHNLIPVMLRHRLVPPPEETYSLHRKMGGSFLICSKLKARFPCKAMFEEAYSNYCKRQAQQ
Chain of Bone morphogenetic protein receptor type-1A (Homo sapiens) (P36894 whole entry): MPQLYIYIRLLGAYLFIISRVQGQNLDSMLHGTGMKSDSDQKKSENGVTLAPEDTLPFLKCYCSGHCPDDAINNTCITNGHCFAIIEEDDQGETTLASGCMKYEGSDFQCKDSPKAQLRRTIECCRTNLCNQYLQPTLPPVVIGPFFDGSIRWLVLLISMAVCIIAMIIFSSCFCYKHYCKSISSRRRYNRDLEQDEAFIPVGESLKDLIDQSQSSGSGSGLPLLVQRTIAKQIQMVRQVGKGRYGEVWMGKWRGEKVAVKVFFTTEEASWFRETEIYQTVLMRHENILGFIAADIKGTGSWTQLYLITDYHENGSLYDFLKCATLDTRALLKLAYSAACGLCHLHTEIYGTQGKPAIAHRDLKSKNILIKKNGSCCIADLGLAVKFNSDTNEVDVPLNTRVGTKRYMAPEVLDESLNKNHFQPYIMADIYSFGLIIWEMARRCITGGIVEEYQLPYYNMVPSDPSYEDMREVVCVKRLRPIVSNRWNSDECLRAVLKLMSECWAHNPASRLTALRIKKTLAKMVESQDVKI
Chain of Death-associated protein kinase 1 (Homo sapiens) (P53355 whole entry, looked up): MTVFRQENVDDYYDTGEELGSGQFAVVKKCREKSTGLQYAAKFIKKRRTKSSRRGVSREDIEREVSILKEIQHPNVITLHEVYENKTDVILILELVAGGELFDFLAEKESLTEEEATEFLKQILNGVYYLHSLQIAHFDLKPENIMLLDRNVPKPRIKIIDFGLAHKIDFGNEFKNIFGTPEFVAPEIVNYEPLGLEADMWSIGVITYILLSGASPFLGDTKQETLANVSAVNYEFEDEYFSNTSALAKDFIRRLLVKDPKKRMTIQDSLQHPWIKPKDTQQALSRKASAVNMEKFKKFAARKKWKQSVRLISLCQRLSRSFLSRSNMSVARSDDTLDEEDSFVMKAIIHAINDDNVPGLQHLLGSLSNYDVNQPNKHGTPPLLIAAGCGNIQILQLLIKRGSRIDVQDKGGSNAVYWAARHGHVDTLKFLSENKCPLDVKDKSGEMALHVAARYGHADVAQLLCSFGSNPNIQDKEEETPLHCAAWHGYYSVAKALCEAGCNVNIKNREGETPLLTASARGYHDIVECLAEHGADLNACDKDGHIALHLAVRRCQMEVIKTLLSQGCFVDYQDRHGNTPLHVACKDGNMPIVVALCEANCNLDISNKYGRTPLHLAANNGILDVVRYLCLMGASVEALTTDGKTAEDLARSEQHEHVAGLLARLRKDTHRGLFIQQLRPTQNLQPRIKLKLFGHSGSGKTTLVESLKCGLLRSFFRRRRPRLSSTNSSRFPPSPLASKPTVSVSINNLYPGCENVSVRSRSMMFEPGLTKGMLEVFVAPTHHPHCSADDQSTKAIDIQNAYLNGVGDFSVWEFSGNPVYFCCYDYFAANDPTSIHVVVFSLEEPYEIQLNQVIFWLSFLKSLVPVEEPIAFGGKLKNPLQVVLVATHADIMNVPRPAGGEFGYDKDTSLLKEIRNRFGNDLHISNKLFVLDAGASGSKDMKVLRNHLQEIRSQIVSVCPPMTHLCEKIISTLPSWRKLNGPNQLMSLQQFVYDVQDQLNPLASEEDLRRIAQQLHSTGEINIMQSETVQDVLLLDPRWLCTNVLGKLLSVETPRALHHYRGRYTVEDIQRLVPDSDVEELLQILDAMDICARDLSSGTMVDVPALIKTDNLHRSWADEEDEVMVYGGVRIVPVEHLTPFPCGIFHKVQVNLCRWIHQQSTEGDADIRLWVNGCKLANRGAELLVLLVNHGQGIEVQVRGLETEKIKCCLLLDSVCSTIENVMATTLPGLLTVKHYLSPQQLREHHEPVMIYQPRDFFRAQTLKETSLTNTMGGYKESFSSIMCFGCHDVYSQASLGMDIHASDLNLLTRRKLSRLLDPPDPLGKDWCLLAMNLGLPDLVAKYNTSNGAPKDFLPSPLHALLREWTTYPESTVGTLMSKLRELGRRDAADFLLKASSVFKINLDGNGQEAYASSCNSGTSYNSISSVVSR
Chain of Serine/threonine-protein kinase PLK2 (Homo sapiens) (Q9NYY3 whole entry, looked up, the tested form may be a part): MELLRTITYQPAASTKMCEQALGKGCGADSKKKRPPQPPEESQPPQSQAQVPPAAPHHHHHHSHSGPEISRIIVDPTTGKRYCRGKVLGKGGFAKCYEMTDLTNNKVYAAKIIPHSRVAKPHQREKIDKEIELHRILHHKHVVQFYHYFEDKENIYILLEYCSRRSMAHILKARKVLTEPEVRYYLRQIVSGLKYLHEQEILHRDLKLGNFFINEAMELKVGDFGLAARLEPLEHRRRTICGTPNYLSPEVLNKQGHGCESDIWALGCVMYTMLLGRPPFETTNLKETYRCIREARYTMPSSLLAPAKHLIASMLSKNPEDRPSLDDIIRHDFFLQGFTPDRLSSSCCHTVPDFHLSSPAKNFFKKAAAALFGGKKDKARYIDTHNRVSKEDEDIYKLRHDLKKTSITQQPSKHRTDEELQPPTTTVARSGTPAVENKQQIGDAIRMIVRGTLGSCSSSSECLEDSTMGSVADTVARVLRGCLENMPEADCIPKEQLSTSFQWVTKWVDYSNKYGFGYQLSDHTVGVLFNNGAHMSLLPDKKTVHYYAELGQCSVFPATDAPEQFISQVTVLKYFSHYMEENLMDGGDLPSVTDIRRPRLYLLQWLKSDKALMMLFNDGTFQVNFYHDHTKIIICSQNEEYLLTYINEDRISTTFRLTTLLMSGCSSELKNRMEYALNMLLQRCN

Compound | inhibition [1] [%] | inhibition [2] [%] | inhibition [3] [%] | inhibition [4] [%] | inhibition [5] [%] | inhibition [6] [%] | inhibition [7] [%] | inhibition [8] [%] | inhibition [9] [%] | inhibition [10] [%] | inhibition [11] [%] | inhibition [12] [%] | inhibition [13] [%] | inhibition [15] [%] | inhibition [16] [%] | inhibition [14] [%]
O=C(O)c1ccc(-c2cnc3c(c2)N(Cc2cc(Cl)ccc2C(F)(F)F)CCN3)cc1 | < 50 | – | < 50 | – | < 50 | – | – | < 50 | < 50 | < 50 | < 50 | < 50 | < 50 | < 50 | < 50 | < 50
FC(F)(F)c1ccc(Cl)cc1CN1CCNc2ncc(-c3ccnc(N4CCNCC4)c3)cc21 | 97 | < 50 | < 50 | < 50 | 92 | < 50 | < 50 | < 50 | < 50 | < 50 | < 50 | < 50 | < 50 | < 50 | < 50 | < 50
CC(=O)N1CCN(c2cc(-c3cnc4c(c3)N(Cc3cc(Cl)ccc3C(F)(F)F)CCN4)ccn2)CC1 | < 50 | < 50 | < 50 | < 50 | < 50 | < 50 | 82 | < 50 | < 50 | < 50 | < 50 | < 50 | < 50 | < 50 | < 50 | < 50
CN1CCN(c2ccc(-c3cnc4c(c3)N(Cc3cc(F)ccc3F)CCN4)cn2)CC1 | < 50 | < 50 | < 50 | < 50 | < 50 | < 50 | < 50 | < 50 | < 50 | < 50 | < 50 | < 50 | < 50 | 62.1 | < 50 | < 50
CN1CCN(c2ccc(-c3cnc4c(c3)N(Cc3c(F)ccc(F)c3Cl)CCN4)cn2)CC1 | 69 | < 50 | < 50 | < 50 | < 50 | < 50 | < 50 | < 50 | < 50 | < 50 | < 50 | < 50 | < 50 | < 50 | < 50 | < 50

The next lines start with results.

inhibition [1] [%] | inhibition [2] [%] | inhibition [3] [%] | inhibition [4] [%] | inhibition [5] [%] | inhibition [6] [%] | inhibition [7] [%] | inhibition [8] [%] | inhibition [9] [%] | inhibition [10] [%] | inhibition [11] [%] | inhibition [12] [%] | inhibition [13] [%] | inhibition [15] [%] | inhibition [16] [%] | Compound | inhibition [14] [%]
< 50 | < 50 | < 50 | < 50 | < 50 | < 50 | < 50 | < 50 | < 50 | < 50 | < 50 | < 50 | < 50 | < 50 | < 50 | CN1CCN(c2ccc(-c3cnc4c(c3)N(Cc3cc(Cl)ccc3C(F)(F)F)CCN4)cn2)CC1 | < 50
91.9 | – | < 50 | – | 76.4 | – | – | < 50 | < 50 | < 50 | < 50 | < 50 | < 50 | 81 | < 50 | O=C(c1ccc(-c2cnc3c(c2)N(Cc2cc(Cl)ccc2C(F)(F)F)CCN3)cc1)N1CCC(N2CCCC2)CC1 | < 50
< 50 | – | < 50 | – | < 50 | – | – | < 50 | < 50 | < 50 | < 50 | < 50 | < 50 | < 50 | < 50 | COC1CCN(C(=O)c2ccc(-c3cnc4c(c3)N(Cc3cc(Cl)ccc3C(F)(F)F)CCN4)cc2)CC1 | < 50
< 50 | – | < 50 | – | < 50 | – | – | < 50 | < 50 | < 50 | < 50 | < 50 | < 50 | < 50 | < 50 | O=C(c1ccc(-c2cnc3c(c2)N(Cc2cc(Cl)ccc2C(F)(F)F)CCN3)cc1)N1CCCCC1 | < 50
82 | < 50 | < 50 | < 50 | < 50 | < 50 | < 50 | < 50 | < 50 | < 50 | < 50 | < 50 | < 50 | < 50 | < 50 | CN1CCN(c2ccc(-c3cnc4c(c3)N(Cc3cc(Cl)ccc3Cl)CCN4)cn2)CC1 | < 50
